Reference: ChEMBL document CHEMBL2169882, “Exploration of novel 3-substituted azetidine derivatives as triple reuptake inhibitors” (J Med Chem, 2012)
Calls of active or inactive are those of the source. The calls are words filed in the database; no cut-off is given here.

Key:
[1] = molecular target: T1, Sodium-dependent noradrenaline transporter (Homo sapiens, UniProt P23975); settings: HEK293, at 0.1 µM
[2] = molecular target: T2, Sodium-dependent serotonin transporter (Homo sapiens, UniProt P31645); settings: HEK293, at 0.1 µM
Target sequence in this assay (P31645 whole entry, looked up): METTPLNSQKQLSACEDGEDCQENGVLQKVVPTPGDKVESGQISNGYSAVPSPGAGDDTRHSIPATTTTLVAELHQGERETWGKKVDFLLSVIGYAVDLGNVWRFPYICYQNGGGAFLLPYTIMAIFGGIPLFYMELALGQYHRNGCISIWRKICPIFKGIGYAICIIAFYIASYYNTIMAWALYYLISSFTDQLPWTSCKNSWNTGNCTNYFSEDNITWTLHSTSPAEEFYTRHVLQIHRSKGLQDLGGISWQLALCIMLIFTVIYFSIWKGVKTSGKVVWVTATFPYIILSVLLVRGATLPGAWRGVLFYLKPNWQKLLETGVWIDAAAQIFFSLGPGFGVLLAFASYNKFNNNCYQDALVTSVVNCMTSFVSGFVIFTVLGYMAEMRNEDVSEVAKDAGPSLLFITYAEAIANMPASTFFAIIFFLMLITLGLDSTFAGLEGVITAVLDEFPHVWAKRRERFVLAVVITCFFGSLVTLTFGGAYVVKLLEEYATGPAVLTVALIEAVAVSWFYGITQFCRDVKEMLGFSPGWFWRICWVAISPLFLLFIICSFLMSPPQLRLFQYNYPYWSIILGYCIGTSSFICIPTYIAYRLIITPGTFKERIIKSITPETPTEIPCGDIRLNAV

[3] = molecular target: T3, Sodium-dependent dopamine transporter (Homo sapiens, UniProt Q01959); settings: HEK293, at 0.1 µM
T3 sequence (Q01959 whole entry): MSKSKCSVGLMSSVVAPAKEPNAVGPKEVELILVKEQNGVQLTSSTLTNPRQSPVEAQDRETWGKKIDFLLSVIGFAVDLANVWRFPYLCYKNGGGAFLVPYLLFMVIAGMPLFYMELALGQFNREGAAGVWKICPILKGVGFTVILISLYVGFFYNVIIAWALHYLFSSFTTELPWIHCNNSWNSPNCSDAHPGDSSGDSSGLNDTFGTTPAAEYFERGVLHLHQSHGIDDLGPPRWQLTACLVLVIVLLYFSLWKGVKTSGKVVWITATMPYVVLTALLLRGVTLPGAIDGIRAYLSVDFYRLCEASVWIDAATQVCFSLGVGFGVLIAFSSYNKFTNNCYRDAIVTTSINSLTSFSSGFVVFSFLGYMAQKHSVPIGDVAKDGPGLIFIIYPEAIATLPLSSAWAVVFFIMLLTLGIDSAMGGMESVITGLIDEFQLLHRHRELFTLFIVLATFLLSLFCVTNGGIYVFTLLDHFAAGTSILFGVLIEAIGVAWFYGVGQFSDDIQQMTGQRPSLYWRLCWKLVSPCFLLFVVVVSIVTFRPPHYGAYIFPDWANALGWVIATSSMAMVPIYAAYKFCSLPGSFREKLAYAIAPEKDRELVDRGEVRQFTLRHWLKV

CYP2D6 = CYP2D6 (Homo sapiens, UniProt P10635); experiment: Inhibition of human recombinant CYP2D6 at 10 uM after 5 mins by fluorescence assay
CYP2D6, sequence (P10635 whole entry): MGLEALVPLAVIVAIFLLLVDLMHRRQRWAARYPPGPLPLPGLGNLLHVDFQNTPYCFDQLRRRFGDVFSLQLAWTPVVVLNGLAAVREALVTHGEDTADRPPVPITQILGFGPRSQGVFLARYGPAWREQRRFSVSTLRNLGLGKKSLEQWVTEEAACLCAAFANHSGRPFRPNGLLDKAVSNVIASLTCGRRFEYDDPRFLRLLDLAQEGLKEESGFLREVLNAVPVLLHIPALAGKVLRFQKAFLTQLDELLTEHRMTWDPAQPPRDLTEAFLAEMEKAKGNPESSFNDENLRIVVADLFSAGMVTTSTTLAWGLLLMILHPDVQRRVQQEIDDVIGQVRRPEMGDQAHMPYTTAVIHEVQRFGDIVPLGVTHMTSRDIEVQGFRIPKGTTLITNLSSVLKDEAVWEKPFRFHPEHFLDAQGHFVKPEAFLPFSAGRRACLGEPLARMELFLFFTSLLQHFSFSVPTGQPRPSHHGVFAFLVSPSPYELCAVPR
Summary of the method: (§1)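 Single-point screen at 10 μM against human CYP2D6 or CYP3A4, using a VIVID CYP enzyme kit. Results were expressed as percentage inhibition.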

CYP3A4 = CYP3A4 (Homo sapiens, UniProt P08684); experiment: Inhibition of human recombinant CYP3A4 at 10 uM after 5 mins by fluorescence assay
CYP3A4, sequence (P08684 whole entry): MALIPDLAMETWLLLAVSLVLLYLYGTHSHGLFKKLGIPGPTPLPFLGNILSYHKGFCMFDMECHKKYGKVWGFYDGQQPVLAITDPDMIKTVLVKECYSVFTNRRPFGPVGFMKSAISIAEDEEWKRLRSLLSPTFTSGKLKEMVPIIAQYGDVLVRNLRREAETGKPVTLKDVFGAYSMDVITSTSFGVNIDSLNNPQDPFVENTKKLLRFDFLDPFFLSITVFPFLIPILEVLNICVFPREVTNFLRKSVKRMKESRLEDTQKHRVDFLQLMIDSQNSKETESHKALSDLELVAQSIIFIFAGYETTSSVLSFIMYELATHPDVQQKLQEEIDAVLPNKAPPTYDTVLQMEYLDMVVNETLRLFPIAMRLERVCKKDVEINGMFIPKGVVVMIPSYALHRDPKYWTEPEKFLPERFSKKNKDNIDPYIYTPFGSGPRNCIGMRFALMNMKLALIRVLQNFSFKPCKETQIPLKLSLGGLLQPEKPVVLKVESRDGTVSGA
Summary of the method: as §1

[4] = molecular target: T3, Sodium-dependent dopamine transporter; assay type: cell-based, HEK293
[5] = molecular target: T1, Sodium-dependent noradrenaline transporter; assay type: cell-based, HEK293
[6] = molecular target: T2, Sodium-dependent serotonin transporter; assay type: cell-based, HEK293
Target sequence in this assay (P31645 whole entry): as the sequence (P31645 whole entry, looked up) above

Rattus norvegicus [7] = experiment: Apparent volume of distribution during terminal phase in Sprague-Dawley rat at 1 mg/kg, iv; assay type: ADME, organism-based; design: dose 1 mg/kg, route intravenous; settings: in vivo
[8] = Ratio of drug level from brain to plasma in ICR mouse at 10 mg/kg, ip from 30 mins to 3 hrs by LC-MS/MS analysis; assay type: ADME, organism-based; design: dose 10 mg/kg, route intraperitoneal; settings: read-out: BPR
Rattus norvegicus [9] = experiment: AUC (infinity) in Sprague-Dawley rat at 1 mg/kg, iv; assay type: ADME, organism-based, Plasma; design: time infinity, dose 1 mg/kg, route intravenous; settings: in vivo
[10] = Cmax in Sprague-Dawley rat at 2 mg/kg, po; assay type: ADME, organism-based; design: dose 2 mg/kg, route oral; settings: in vivo
[11] = Mean residence time ( 0 to t ) in Sprague-Dawley rat at 1 mg/kg, iv; assay type: ADME, organism-based; design: dose 1 mg/kg, route intravenous; settings: in vivo
[12] = Apparent oral clearance in Sprague-Dawley rat at 2 mg/kg, po; assay type: ADME, organism-based; design: dose 2 mg/kg, route oral; settings: in vivo
[13] = Tmax in Sprague-Dawley rat at 2 mg/kg, po; assay type: ADME, organism-based; design: dose 2 mg/kg, route oral; settings: in vivo
[14] = AUC (all) in Sprague-Dawley rat at 1 mg/kg, iv; assay type: ADME, organism-based; design: dose 1 mg/kg, route intravenous; settings: plasma
[15] = Terminal half life in Sprague-Dawley rat at 1 mg/kg, iv; assay type: ADME, organism-based; design: dose 1 mg/kg, route intravenous; settings: in vivo, read-out: beta t1/2 (converted)
Rattus norvegicus [16] = experiment: Oral bioavailability in Sprague-Dawley rat at 2 mg/kg; assay type: ADME, organism-based; settings: in vivo
Liver microsomes = experiment: Stability in human liver microsomes assessed as compound remaining at 1 uM after 0.5 hrs by BD Gentest assay; assay type: ADME, Microsome
Rattus norvegicus [17] = experiment: AUC (infinity) in Sprague-Dawley rat at 2 mg/kg, po; assay type: ADME, organism-based, Plasma; design: time infinity, dose 2 mg/kg, route oral; settings: in vivo
[18] = Apparent volume of distribution during terminal phase in Sprague-Dawley rat at 2 mg/kg, po; assay type: ADME, organism-based; design: dose 2 mg/kg, route oral; settings: in vivo, read-out: Vz/F
[19] = Cmax in Sprague-Dawley rat at 1 mg/kg, iv; assay type: ADME, organism-based; design: dose 1 mg/kg, route intravenous; settings: in vivo
[20] = Mean residence time ( 0 to t ) in Sprague-Dawley rat at 2 mg/kg, po; assay type: ADME, organism-based; design: dose 2 mg/kg, route oral; settings: in vivo
[21] = molecular target: Voltage-gated inwardly rectifying potassium channel KCNH2 (Homo sapiens, UniProt Q12809); experiment: Inhibition of human ERG expressed in CHOK1 cells by patch clamp technique; assay type: cell-based, CHO-K1
Voltage-gated inwardly rectifying potassium channel KCNH2, sequence (Q12809 whole entry): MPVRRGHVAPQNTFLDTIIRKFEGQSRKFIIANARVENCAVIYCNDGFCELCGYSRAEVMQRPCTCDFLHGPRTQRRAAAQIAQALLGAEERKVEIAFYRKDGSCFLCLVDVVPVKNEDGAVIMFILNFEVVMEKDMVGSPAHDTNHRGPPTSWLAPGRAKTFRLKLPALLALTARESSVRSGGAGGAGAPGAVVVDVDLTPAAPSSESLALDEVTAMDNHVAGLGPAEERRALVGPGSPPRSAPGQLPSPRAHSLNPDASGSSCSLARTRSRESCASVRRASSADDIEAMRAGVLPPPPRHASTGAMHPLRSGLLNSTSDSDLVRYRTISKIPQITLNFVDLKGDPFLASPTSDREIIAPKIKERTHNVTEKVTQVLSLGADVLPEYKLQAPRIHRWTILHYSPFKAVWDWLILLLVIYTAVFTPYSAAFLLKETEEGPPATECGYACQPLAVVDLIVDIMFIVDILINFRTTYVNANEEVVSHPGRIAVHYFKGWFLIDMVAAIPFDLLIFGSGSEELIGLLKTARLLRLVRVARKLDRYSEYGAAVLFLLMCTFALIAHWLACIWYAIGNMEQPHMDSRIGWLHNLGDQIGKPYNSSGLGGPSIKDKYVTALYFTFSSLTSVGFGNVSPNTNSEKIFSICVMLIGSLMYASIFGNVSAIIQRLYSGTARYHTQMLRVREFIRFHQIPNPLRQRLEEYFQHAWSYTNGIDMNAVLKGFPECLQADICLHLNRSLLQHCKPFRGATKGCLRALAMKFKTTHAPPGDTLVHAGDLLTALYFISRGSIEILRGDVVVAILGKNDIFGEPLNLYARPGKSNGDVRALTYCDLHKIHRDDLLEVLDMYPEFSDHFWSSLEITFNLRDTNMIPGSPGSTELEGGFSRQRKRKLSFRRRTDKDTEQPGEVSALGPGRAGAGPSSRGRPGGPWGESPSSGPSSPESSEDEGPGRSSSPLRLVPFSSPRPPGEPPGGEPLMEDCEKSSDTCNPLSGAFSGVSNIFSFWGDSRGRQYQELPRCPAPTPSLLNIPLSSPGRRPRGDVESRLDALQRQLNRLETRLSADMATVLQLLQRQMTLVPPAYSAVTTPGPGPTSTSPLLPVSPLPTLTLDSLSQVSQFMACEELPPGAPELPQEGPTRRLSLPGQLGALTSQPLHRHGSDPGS

[22] = Terminal half life in Sprague-Dawley rat at 2 mg/kg, po; assay type: ADME, organism-based; design: dose 2 mg/kg, route oral; settings: in vivo, read-out: beta t1/2 (converted)
[23] = AUC (all) in Sprague-Dawley rat at 2 mg/kg, po; assay type: ADME, organism-based; design: dose 2 mg/kg, route oral; settings: plasma
[24] = Apparent oral clearance in Sprague-Dawley rat at 1 mg/kg, iv; assay type: ADME, organism-based; design: dose 1 mg/kg; settings: in vivo
Mus musculus [25] = experiment: Antidepressant activity in ICR mouse assessed as reduction in immobility time at 10 mg/kg, iv after 0.5 hrs by forced swimming test; assay type: functional, organism-based; design: dose 10 mg/kg
Summary of the method: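 ICR mice; forced swimming test following Porsolt's method. Intravenous dosing 0.5 h before the test at 2.5, 5.0 and 10.0 mg/kg. Read-out was immobility time, compared with vehicle-treated mice.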

Mus musculus [26] = experiment: Antidepressant activity in iv dosed ICR mouse assessed as reduction in immobility time dosed 0.5 hrs before forced swimming test; assay type: functional, organism-based
Summary of the method: (§2)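 ICR mice were tested in the Porsolt forced swimming test with a 30 min pretreatment. Doses were 2.5, 5.0 and 10.0 mg/kg IV or 10, 20 and 40 mg/kg PO. Read-out was immobility time, compared with vehicle. Venlafaxine was the positive control.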

Mus musculus [27] = experiment: Antidepressant activity in po dosed ICR mouse assessed as reduction in immobility time dosed 0.5 hrs before forced swimming test; assay type: functional, organism-based
Summary of the method: as §2

T1 sequence (P23975 whole entry): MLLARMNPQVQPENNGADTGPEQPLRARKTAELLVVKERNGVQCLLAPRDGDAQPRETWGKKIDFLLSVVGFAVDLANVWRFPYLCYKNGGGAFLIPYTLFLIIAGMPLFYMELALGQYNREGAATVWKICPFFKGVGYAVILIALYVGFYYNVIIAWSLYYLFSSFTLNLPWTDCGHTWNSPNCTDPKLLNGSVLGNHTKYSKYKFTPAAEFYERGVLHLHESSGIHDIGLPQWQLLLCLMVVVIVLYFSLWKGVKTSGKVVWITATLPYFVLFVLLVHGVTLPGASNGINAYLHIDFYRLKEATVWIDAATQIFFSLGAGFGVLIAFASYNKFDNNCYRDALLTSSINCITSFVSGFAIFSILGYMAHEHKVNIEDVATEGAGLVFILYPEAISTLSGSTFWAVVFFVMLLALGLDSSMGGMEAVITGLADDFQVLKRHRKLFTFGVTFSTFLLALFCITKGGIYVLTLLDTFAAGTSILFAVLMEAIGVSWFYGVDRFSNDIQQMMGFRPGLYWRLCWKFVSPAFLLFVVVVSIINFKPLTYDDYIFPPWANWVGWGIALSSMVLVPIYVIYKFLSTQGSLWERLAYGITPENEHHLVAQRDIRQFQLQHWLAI

Clc1ccc(C(Oc2ccccc2)C2CNC2)cc1Cl (centres undefined)
inhibition [1]: 89% | inhibition [2]: 16% | inhibition [3]: 58%

COC(c1ccccc1)C1CNC1 (centres undefined)
inhibition [1]: 1.5% | inhibition [2]: 3.3% | inhibition [3]: 2.2%

Clc1ccc(OC(c2ccc3ccccc3c2)C2CNC2)cc1Cl (centres undefined)
inhibition [1]: 79% | inhibition at 5 min, 10 µM (CYP2D6): 25% | inhibition at 5 min, 10 µM (CYP3A4): 41% | IC50 [4]: 54 nM | IC50 [5]: 16 nM | inhibition [2]: 28% | inhibition [3]: 68% | IC50 [6]: 35 nM

c1ccc(COC(c2ccccc2)C2CNC2)cc1 (centres undefined)
inhibition [1]: 9.4% | inhibition [2]: 12% | inhibition [3]: 2%

CCOC(c1ccc(Cl)cc1)C1CNC1 (centres undefined)
inhibition [1]: 10% | inhibition [2]: 4.6% | inhibition [3]: 7.3%

Fc1ccc(C(OCCN2CCN(CCCc3ccccc3)CC2)c2ccc(F)cc2)cc1
inhibition [1]: -5.9% | inhibition [2]: 1.9%

OC(c1ccc(Cl)cc1)C1CNC1 (centres undefined)
inhibition [1]: 3.5% | inhibition [2]: 2% | inhibition [3]: 2.1%

CCOC(c1ccc(Cl)c(Cl)c1)C1CNC1 (centres undefined)
inhibition [1]: 49% | inhibition [2]: 28% | inhibition [3]: 30%

CCCOC(c1ccc2ccccc2c1)C1CNC1.Cl (centres undefined)
inhibition [1]: 87% | Vz/F (Rattus norvegicus [7]): 4.8 L/kg | Kp [8]: 0.86 | AUC (Rattus norvegicus [9]): 214.6 ng·h/mL | Cmax [10]: 7.3 ng/mL | MRT last [11]: 0.9 h | CL/F [12]: 775 mL/min/kg | Tmax [13]: 1 h | AUC [14]: 211 ng·h/mL | half-life [15]: 0.7 h | F (Rattus norvegicus [16]): 5.7% | Stability (Liver microsomes): Stable | AUC (Rattus norvegicus [17]): 49.4 ng·h/mL | IC50 [4]: 72 nM | Vd/F [18]: 249 L/kg | Cmax [19]: 198 ng/mL | MRT last [20]: 2.2 h | IC50 [5]: 12 nM | IC50 [21]: 980 nM | half-life [22]: 4.8 h | inhibition [2]: 77% | inhibition [3]: 48% | AUC [23]: 23.9 ng·h/mL | CL/F [24]: 78.3 mL/min/kg | IC50 [6]: 6.8 nM

COc1ccc(C(CN(C)C)C2(O)CCCCC2)cc1 (centres undefined)
Activity (Mus musculus [25]): Active

Clc1ccc(C(OCc2ccccc2)C2CNC2)cc1 (centres undefined)
inhibition [1]: 16% | inhibition [2]: 12% | inhibition [3]: 5.7%

c1ccc(OC(c2ccccc2)C2CNC2)cc1 (centres undefined)
inhibition [1]: 18% | inhibition [2]: 25% | inhibition [3]: 9.3%

Clc1ccc(C(OCc2ccccc2)C2CNC2)cc1Cl (centres undefined)
inhibition [1]: 30% | inhibition [2]: 12% | inhibition [3]: 12%

COC(c1ccc(Cl)c(Cl)c1)C1CNC1 (centres undefined)
inhibition [1]: 47% | inhibition [2]: 16% | inhibition [3]: 22%

Fc1cc(C(Oc2ccccc2)C2CNC2)ccc1Cl (centres undefined)
inhibition [1]: 76% | IC50 [4]: 148 nM | IC50 [5]: 21 nM | inhibition [2]: 49% | inhibition [3]: 30% | IC50 [6]: 142 nM

CCCOC(c1ccc(Cl)c(Cl)c1)C1CNC1 (centres undefined)
inhibition [1]: 87% | IC50 [4]: 32 nM | IC50 [5]: 10 nM | inhibition [2]: 39% | inhibition [3]: 74% | IC50 [6]: 44 nM

COC(c1ccc(Cl)cc1)C1CNC1 (centres undefined)
inhibition [1]: 7.7% | inhibition [2]: 3.9% | inhibition [3]: 2.6%

CNCCC(Oc1ccccc1OC)c1ccccc1 (centres undefined)
inhibition [2]: 9.9% | inhibition [3]: 9.8%

OC(c1ccccc1)C1CNC1 (centres undefined)
inhibition [1]: 0.2% | inhibition [2]: 1.7% | inhibition [3]: 3.9%

Cl.c1ccc(OC(c2ccc3ccccc3c2)C2CNC2)cc1 (centres undefined)
inhibition [1]: 90% | Vz/F (Rattus norvegicus [7]): 13.1 L/kg | Kp [8]: 2.7 | AUC (Rattus norvegicus [9]): 159.7 ng·h/mL | Cmax [10]: 5.6 ng/mL | MRT last [11]: 1.73 h | CL/F [12]: 812 mL/min/kg | Tmax [13]: 1.3 h | inhibition at 5 min, 10 µM (CYP2D6): 16% | Activity (Mus musculus [26]): Dose-dependent effect | AUC [14]: 153 ng·h/mL | half-life [15]: 1.4 h | F (Rattus norvegicus [16]): 5.8% | Stability (Liver microsomes): Stable | inhibition at 5 min, 10 µM (CYP3A4): 12% | Activity (Mus musculus [25]): Active | AUC (Rattus norvegicus [17]): 41.7 ng·h/mL | IC50 [4]: 35 nM | Vd/F [18]: 241 L/kg | Cmax [19]: 112 ng/mL | MRT last [20]: 2 h | IC50 [5]: 3.1 nM | half-life [22]: 3.3 h | inhibition [2]: 64% | inhibition [3]: 64% | AUC [23]: 17.9 ng·h/mL | CL/F [24]: 107 mL/min/kg | Activity (Mus musculus [27]): Dose-dependent effect | IC50 [6]: 8.3 nM

Fc1cc(C(Oc2ccccc2F)C2CNC2)ccc1Cl (centres undefined)
inhibition [1]: 81% | inhibition [2]: 41% | inhibition [3]: 29%

CCOC(c1ccccc1)C1CNC1 (centres undefined)
inhibition [1]: 4.5% | inhibition [2]: 4% | inhibition [3]: 3%

Clc1ccc(C(Oc2ccccc2)C2CNC2)cc1 (centres undefined)
inhibition [1]: 68% | inhibition [2]: 22% | inhibition [3]: 36%
